Most compounds without a hit are left out; they make up all but 2.1% or so of the library.
PP1 inh = PP1-alpha (human) inhibition in PP5 counter-screen; purified PP1alpha, OMFP fluorescence; inhibition, % at 6.7 µM; 320,000 tested, 0.9% active;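 active = inhibition above the mean inhibition of all tested compounds plus 3 SD, computed separately for each screening campaign, cut at about 15% in these data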
TDP2 inh = blocks human TDP2 phosphodiesterase activity; O95551; recombinant TDP2, T5PNP hydrolysis, p-nitrophenol absorbance 415 nm; inhibition, % at 12.8 µM; 370,000 tested, 0.34% active;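 active = inhibition above the mean of all tested compounds plus 3 SD, set per campaign, cut at about 25% in these data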;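 also: 0% = DMSO with enzyme and 100% = buffer with substrate but no TDP2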
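Assay system: recombinant human TDP2 / Reagent: T5PNP substrate at 5 mM, a TopII-DNA adduct mimic / Measured by: epi absorbance from released p-nitrophenol / Evaluation: % inhibition relative to enzyme-containing and enzyme-free wells / Control set: enzyme-free and DMSO wells / Replicates: each compound tested once, singlicate / Schedule: enzyme reaction with compound for 2 h at 37 °C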
Apaf-1 inh = inhibitors of human Apaf-1 apoptosome | O14727 | reconstituted apoptosome caspase-3 activity, DEVD-Rh110 fluorescence | inhibition, % at 20 µM | 330,000 tested, 0.71% active | AID 489030; active = inhibition of at least 40% at 20 µM;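 also: plate controls were DMSO wells for no effect and DEVD-CHO caspase inhibitor wells for full effect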
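System: Apoptosome proteins | Medium: Hepes pH 7.5 with detergent and BSA | Also added: Cytochrome c trigger plus (Z-DEVD)2-Rh110 caspase-3 substrate | Incubation: 30 min compound preincubation, 50 min activation, room temperature | Detection: Rhodamine 110 fluorescence at Ex 480/Em 540 nm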
PP5 inh = blocks human protein phosphatase 5 activity. inhibition, % at 6.7 µM. P53041. purified PP5c, OMFP substrate fluorescence. 320,000 tested, 0.18% active;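 active = inhibition above the campaign's mean inhibition across all tested compounds plus 3 SD, cut at about 9.5% in these data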;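 also: 0% = DMSO only and 100% = 100 µM cantharidin control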
Target sequence (P53041 whole entry, looked up): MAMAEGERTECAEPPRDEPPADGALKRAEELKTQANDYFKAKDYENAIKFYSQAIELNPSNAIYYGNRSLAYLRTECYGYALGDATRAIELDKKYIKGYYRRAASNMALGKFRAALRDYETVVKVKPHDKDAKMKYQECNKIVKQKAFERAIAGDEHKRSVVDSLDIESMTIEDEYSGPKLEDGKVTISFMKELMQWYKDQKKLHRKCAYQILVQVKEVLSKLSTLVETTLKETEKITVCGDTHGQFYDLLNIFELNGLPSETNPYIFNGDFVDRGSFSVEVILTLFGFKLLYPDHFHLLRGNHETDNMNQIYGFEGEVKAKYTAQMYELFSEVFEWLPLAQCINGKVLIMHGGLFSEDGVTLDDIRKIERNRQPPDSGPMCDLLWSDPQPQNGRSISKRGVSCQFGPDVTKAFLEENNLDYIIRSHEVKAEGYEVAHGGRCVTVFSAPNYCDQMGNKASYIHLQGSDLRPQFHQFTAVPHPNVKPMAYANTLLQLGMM
GSTO1 inh = GSTO1 inhibition, counter-screen for RBBP9 inhibitors; 300,000 tested, 1.1% active; inhibition, % at 5.96 µM; recombinant GSTO1, activity-based probe fluorescence polarization; P78417;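 active = inhibition above the campaign mean inhibition plus 3 SD, cut at about 35% in these data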;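 also: 0% = GSTO1-1 with DMSO and 100% = wells lacking GSTO1-1 enzyme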
Target sequence (P78417 whole entry, looked up): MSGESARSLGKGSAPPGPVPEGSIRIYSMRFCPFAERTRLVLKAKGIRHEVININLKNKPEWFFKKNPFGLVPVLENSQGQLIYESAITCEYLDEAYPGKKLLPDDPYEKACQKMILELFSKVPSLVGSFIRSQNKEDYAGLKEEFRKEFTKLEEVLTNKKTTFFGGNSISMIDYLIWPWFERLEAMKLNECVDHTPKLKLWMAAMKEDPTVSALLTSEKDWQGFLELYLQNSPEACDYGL
Apaf-1 inh conf2 = confirmation of Apaf-1 inhibitors; 1,800 tested, 25% active; inhibition, % at 20 µM; AID 504614; reconstituted apoptosome, caspase-3 DEVD-Rh110 fluorescence; shares compounds with Apaf-1 inh;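 active = mean inhibition of at least 40% at 20 µM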;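 also: plate controls were DMSO wells for no effect and DEVD-CHO caspase inhibitor control wells for full effect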
Rh110 quench = counter-screen for Apaf-1 inhibitors: fluorescence interference; shares compounds with Apaf-1 inh; Rh110 fluorescence interference, quenched caspase reaction; activation (fluorescence interference), % at 20 µM; 1,800 tested, under 10 active; AID 504615;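 active = signal rise of 40% or more at 20 µM, treated as a fluorescence artifact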
Apaf1 inh interf = shows fluorescence interference in the Apaf-1 inhibitor assay format. shares compounds with Apaf-1 inh. fluorescence interference counterscreen, Apaf-1 assay format. IC50, µM. 460 tested, under 10 active. AID 588538; call rule not given here
Active calls of the source: *; nt = not tested or not shown.

SMILES	PP1 inh	TDP2 inh	Apaf-1 inh	PP5 inh	GSTO1 inh	Apaf-1 inh conf2	Rh110 quench	others
CCOC(=O)C1CCN(c2cc3c(cc2NC(=O)c2ccccc2OCC)n(C)c(=O)n3C)CC1	5.7	3.9	40.4*	-3.2	-3.5	21.8	9.1
COC(=O)[C@]12C[C@H](CC(=O)NCc3cccs3)C(=O)N(Cc3ccccc3)C1=C[C@H](C1CCCC1)O[C@@H]2C	nt	6.3	nt	nt	nt	nt	nt
C[C@@H]1CCN(C2CC2)S(=O)(=O)c2c(cccc2N2CCC[C@H]2C)O1	nt	4.2	nt	nt	nt	nt	nt
COc1ccc(C(=O)COC(=O)CCCN=C2NS(=O)(=O)c3ccccc32)c(OC)c1	-2.8	-4.2	50.7*	0.9	-8.1	9.4	0.7
c1ccc2c(c1)CCN(C1=Nc3cccc4cccc1c34)C2	nt	1.7	42.9*	nt	nt	9.9	4.8
CCCC1CCC2(CCCN2CCOC(=S)Nc2ccccc2Br)CC1 (centres undefined)	nt	-2.6	nt	nt	nt	nt	nt
O=C(O)c1ccc(NC2=C(N3CCOCC3)C(=O)c3ccccc3C2=O)cc1	-1.0	22.4	67.9*	7.6	46.4*	50.6*	-0.7	Apaf1 inh interf=>100
O=C(CNc1cccc2ccccc12)N/N=C/c1ccccn1	-2.0	6.6	48.2*	-2.1	23.4	14.6	2.9
O=C(NCc1cccs1)c1cccc(S(=O)(=O)N2CCCCC2)c1	-1.7	7.6	54.8*	1.1	2.3	14.7	5.2
CCn1c(SCC(=O)N/N=C/C=C\c2ccco2)nc2ccccc21	5.5	-1.2	46.9*	5.7	3.3	15.7	-5.7
COCC#Cc1ccc(CC[C@H]2O[C@H]3CC[C@@H](CO)O[C@H]3C[C@H]2n2cc(C(C)(C)O)nn2)cc1	nt	-7.9	nt	nt	nt	nt	nt
Cc1cnc(C(=O)Nc2c(-c3ccccc3)[nH][nH]c2=O)cn1	nt	-3.8	nt	nt	nt	nt	nt
Nc1nc(SCC(=O)Nc2ccc(C(F)(F)F)cc2)[nH]c(=O)c1NC(=O)c1ccc(F)c(F)c1	-0.5	6.3	-15.6	-0.1	-8.3	nt	nt
CCn1cc(S(=O)(=O)Nc2ccc(C)c(Cl)c2)cn1	1.3	10.5	6.2	3.2	20.0	nt	nt
COc1ccc(Cn2c(N)c(C#N)c3nc4ccccc4nc32)cc1OC	0.0	8.8	85.8*	6.6	11.3	10.4	10.7
Cc1ccc(S(=O)(=O)N(C)C)cc1NC(=S)Nc1cccc2ccccc12	8.4	15.6	93.2*	-4.0	8.0	21.2	21.1
FC(F)(F)c1cc(CO[C@@H]2CCCN[C@@H]2c2ccccc2)cc(C(F)(F)F)c1	1.7	-22.8	47.3*	0.2	3.2	9.9	7.6
CCCCN(CC)S(=O)(=O)c1ccc(C(=O)N(CCCN(C)C)c2nc3cc(C)cc(C)c3s2)cc1	4.4	-6.8	47.1*	2.5	7.9	15.2	6.7
O=S(=O)(c1ccccc1)c1ccc(NCc2ccco2)cc1	-0.9	-4.3	-8.2	2.8	6.1	nt	nt
NC(=O)CC(NC(=O)c1cccc(Br)c1)c1ccc(N2CCN(c3ccc(F)cc3)CC2)c([N+](=O)[O-])c1 (centres undefined)	2.2	-1.1	10.9	1.4	-0.3	nt	nt
O=C(C(Cc1ccccc1)N1C(=O)c2ccccc2C1=O)N1c2ccccc2CCc2ccccc21 (centres undefined)	1.0	7.9	40.2*	-4.9	-1.3	12.6	0.6
COC(=O)[C@H](C(C)C)N(CCCc1cn(CC2CCCCC2)nn1)S(=O)(=O)c1ccc(F)cc1Br	nt	-12.1	nt	nt	nt	nt	nt
COc1cc(-c2ccc(Nc3ccccc3C(=O)O)c(OC)c2)ccc1Nc1ccccc1C(=O)O	nt	2.9	47.8*	nt	nt	49.5*	-0.3	Apaf1 inh interf=>100
COc1cccc2sc(N(CCN(C)C)C(=O)c3ccc4c(c3)CCCC4)nc12	0.0	-2.2	50.0*	3.1	2.2	18.5	9.3
Cc1cc(=O)n2[nH]c(C)c(-c3ccccc3)c2n1	-1.3	3.7	-2.6	-2.2	0.7	nt	nt
SMILES	PP1 inh	TDP2 inh	Apaf-1 inh	PP5 inh	GSTO1 inh	Apaf-1 inh conf2	Rh110 quench	others
COc1ccc(OC)c2c1cc(C(=O)N[C@H](C(=O)N1CCC[C@H]1C(=O)O)C(C)C)n2C	2.8	6.5	52.1*	0.9	10.5	26.3	3.7
COCCNC(=O)C1(C)CCCN(C(=O)c2ccc(N(C)C)cc2)C1 (centres undefined)	nt	0.1	nt	nt	nt	nt	nt
CN(CC(=O)Nc1ccc(F)cc1)C(=O)C1CC(=O)N(Cc2ccccc2)C1 (centres undefined)	-3.8	-7.8	43.6*	-1.4	1.6	26.1	3.0
C[C@H]1CCCN1c1cccc2c1S(=O)(=O)N1CC[C@@H](C1)O2	nt	-4.8	nt	nt	nt	nt	nt
Cc1noc(C)c1NC(=O)Nc1ccc2c(c1)C(=O)N(C)[C@H]1CC[C@H](CC(=O)NCc3ccc(Cl)cc3)O[C@@H]1CO2	nt	-0.6	nt	nt	nt	nt	nt
CCOc1cccc2sc(N(CCCN(C)C)C(=O)c3ccc(S(=O)(=O)N(C)Cc4ccccc4)cc3)nc12	8.0	3.9	61.9*	5.1	3.0	26.5	11.0
NC1=NC[C@H](Cc2ccc(O)cc2)N1CCC12CC3CC(CC(C3)C1)C2	8.1	-8.1	49.4*	-0.7	1.7	12.0	4.8
Cc1ccc(CNC(=O)O[C@H]2CC[C@@]34CCCN3C(=O)CCC[C@H]4C2)o1	nt	2.8	nt	nt	nt	nt	nt
O=C1c2cc(F)ccc2-n2c1nc1ccccc1c2=O	-1.8	0.3	62.6*	1.1	35.3*	51.8*	-0.6	Apaf1 inh interf=>100
Cn1c(SCC(=O)Nc2ccc(S(=O)(=O)Nc3nccs3)cc2)nc2sc3c(c2c1=O)CCCC3	nt	5.5	nt	nt	nt	nt	nt
FC(F)(F)c1cccc(Cn2ccc3ccc(-c4ccc5ccn(Cc6cccc(C(F)(F)F)c6)c5c4)cc32)c1	nt	2.8	nt	nt	nt	nt	nt
COC(=O)C1=C(C)N(Cc2ccccc2)C(=NCc2ccccc2)N[C@H]1c1cccc(F)c1	5.1	-9.2	41.2*	3.5	2.4	17.6	9.6
COC(=O)C1=C(C)N(Cc2ccccc2)C(=NCc2cc(OC)c(OC)c(OC)c2)N[C@H]1c1ccc(Br)cc1	nt	nt	54.5*	nt	nt	10.6	7.4
CCOC(=O)c1cnc2ccc(C)cc2c1Nc1ccc(N2CCOCC2)cc1	1.1	1.8	41.1*	2.3	10.0	36.8	8.8
COc1ccc(NC(=O)[C@@H](NC(=O)N2C[C@H]3C[C@@H](C2)c2cccc(=O)n2C3)C(C)C)cc1OC	-3.4	2.6	61.7*	-3.2	-6.8	7.4	1.1
Cc1cc(C)nc(/N=c2/ssnc2Cl)c1	-1.2	-4.8	71.1*	1.0	27.2	82.0*	1.2	Apaf1 inh interf=>100
COc1ccc(C(=O)c2ccc(OC)c(OC)c2)cc1OC	-3.0	8.1	4.6	-0.3	0.6	nt	nt
CN(CC(=O)NCc1ccccc1)CC(=O)Nc1ccc(Cl)c(C(F)(F)F)c1	1.2	-3.4	52.7*	3.3	nt	37.2	9.2
CN(Cc1ccc(Cl)c(Cl)c1)C(=O)c1cccc(S(=O)(=O)N2CCN(Cc3ccccc3)CC2)c1	1.4	-11.1	71.8*	1.7	nt	48.9*	6.5	Apaf1 inh interf=>100
c1nc(NCC2CCCOC2)c2cc(-c3ccc4c(c3)OCO4)ccc2n1 (centres undefined)	nt	-7.1	nt	nt	nt	nt	nt

Assay outcomes: PubChem, several laboratories
